inhibition, Ki and IC50 data for 27 compounds are collected here from ChEMBL document CHEMBL2321860, “2-Arylpyrazolo[4,3-d]pyrimidin-7-amino derivatives as new potent and selective human A3 adenosine receptor antagonists. Molecular modeling studies and pharmacological evaluation” (J Med Chem, 2013).

A word on the inhibition: it is the relative decrease from the control value, in per cent. The Ki is the dissociation constant of the complex between target and ligand, obtained from inhibition or displacement. The low end stands for tighter binding, the high end for weaker binding. The term IC50 denotes the point on the concentration scale where inhibition reaches its midpoint.

Assay [1] addresses T1, Adenosine receptor A2b (Homo sapiens) (UniProt P29275).
T1 sequence (whole entry): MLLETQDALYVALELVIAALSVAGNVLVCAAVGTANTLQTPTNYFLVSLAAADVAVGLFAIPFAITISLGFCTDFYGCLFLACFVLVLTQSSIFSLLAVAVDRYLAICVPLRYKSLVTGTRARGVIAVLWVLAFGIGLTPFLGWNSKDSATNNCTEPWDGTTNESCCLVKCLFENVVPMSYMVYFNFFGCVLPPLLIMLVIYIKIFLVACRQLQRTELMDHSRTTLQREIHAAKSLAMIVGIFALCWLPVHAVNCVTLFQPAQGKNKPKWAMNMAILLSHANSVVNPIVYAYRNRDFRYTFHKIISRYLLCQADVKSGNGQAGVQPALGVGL
Nature of the assay: Inhibition of human A2B adenosine receptor transfected in CHO cells assessed as inhibition of NECA-induced cyclic AMP production at 1 uM after 10 mins by competitive protein binding assay. The class given is cell-based. In a few lines: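 Human A2B CHO cells (1 × 10⁶/assay) preincubated 10 min at 37 °C in buffer with adenosine deaminase (2 IU/mL) and Ro 20-1724. Antagonist inhibition of 200 nM NECA-stimulated cAMP measured; reaction stopped with TCA. cAMP quantified by [3H]cAMP competition with adrenal binding protein. IC50 by sigmoid fit, mean SEM of four experiments; % inhibition at 1 μM.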

For assay [2], the target named is Adenosine receptor A2a (Homo sapiens, UniProt P29274). Briefly: Displacement of [3H]ZM241385 from human A2A adenosine receptor expressed in CHO cells at 1 uM after 60 mins by scintillation counting analysis. The class given is cell-based. In a few lines: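 Human A2A CHO membranes (50 μg protein) incubated with 1 nM [3H]ZM-241385 in 50 mM Tris-HCl, 10 mM MgCl2, pH 7.4, for 60 min at 4 °C, using 6–8 concentrations or 1 μM for % inhibition. Nonspecific binding defined with 1 μM ZM-241385. Ki via Cheng–Prusoff, mean SEM of four assays in duplicate.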
Chain of Adenosine receptor A2a (P29274 whole entry): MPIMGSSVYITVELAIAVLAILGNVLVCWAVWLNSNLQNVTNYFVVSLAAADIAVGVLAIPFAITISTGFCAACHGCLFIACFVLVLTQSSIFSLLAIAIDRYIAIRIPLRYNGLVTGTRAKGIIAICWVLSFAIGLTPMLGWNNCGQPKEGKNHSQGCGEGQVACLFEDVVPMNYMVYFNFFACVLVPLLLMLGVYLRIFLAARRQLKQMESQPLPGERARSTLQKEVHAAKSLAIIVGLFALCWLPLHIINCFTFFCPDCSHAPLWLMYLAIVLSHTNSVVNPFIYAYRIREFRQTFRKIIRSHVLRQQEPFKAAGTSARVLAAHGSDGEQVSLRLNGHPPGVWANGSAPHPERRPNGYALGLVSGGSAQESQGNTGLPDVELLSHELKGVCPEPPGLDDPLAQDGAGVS
A general note: In a radioligand displacement assay an active substance lowers the binding of a labelled ligand.

The target of assay [3] is T2, Adenosine receptor A1 (Homo sapiens) (UniProt P30542).
T2 sequence (whole entry): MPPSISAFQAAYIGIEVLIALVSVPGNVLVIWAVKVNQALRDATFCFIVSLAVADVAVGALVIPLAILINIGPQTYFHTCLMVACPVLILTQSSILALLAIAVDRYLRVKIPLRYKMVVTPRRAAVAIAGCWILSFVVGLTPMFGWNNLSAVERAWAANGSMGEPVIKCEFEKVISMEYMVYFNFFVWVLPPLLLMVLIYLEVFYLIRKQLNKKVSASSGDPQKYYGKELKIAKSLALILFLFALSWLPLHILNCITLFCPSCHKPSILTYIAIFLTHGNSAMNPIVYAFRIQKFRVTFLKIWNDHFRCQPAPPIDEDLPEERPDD
Nature of the assay: Displacement of [3H]DPCPX from human A1 adenosine receptor expressed in CHO cells at 1 uM after 120 mins by scintillation counting analysis. The class given is cell-based.

In assay [4] the target is T3, Adenosine receptor A3 (Homo sapiens, UniProt P0DMS8).
T3 sequence (P0DMS8 whole entry): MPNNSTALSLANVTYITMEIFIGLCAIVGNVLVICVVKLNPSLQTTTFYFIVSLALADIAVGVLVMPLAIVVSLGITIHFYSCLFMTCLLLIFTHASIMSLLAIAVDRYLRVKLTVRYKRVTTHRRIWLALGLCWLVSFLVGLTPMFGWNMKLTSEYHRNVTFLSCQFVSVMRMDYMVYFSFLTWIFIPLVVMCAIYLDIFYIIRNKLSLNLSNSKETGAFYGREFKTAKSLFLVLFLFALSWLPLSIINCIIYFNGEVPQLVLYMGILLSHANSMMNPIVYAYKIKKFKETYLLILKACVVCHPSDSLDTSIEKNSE
Nature of the assay: Displacement of [125I]AB-MECA from human A3 adenosine receptor expressed in CHO cells after 60 mins by scintillation counting analysis. It is filed as cell-based.

The target in assay [5] is T3, Adenosine receptor A3. Nature of the assay: Inhibition of human A3 adenosine receptor transfected in CHO cells assessed as inhibition of forskolin-induced cyclic AMP production after 10 mins by competitive protein binding assay in presence of CI-IB-MECA. It is filed as functional, cell-based. In a few lines:
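Human A3 CHO cells (1 × 10⁶/assay) preincubated 10 min at 37 °C with adenosine deaminase and Ro 20-1724. Antagonist potency measured against 100 nM Cl-IB-MECA-mediated inhibition of 1 μM forskolin-stimulated cAMP. cAMP quantified by [3H]cAMP competition binding. IC50 by sigmoid regression, mean SEM of four experiments.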

Assay [6] has as its target T4, Adenosine receptor A3 (Homo sapiens) (UniProt P0DMS8).
T4 sequence (whole entry): T3 sequence (P0DMS8 whole entry)
Nature of the assay: Displacement of [125I]AB-MECA from human A3 adenosine receptor expressed in CHO cells at 1 uM after 60 mins by scintillation counting analysis. The class given is cell-based. The method in brief:
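Human A3 CHO membranes (50 μg protein) incubated with 0.5 nM [125I]AB-MECA in 50 mM Tris-HCl, 10 mM MgCl2, 1 mM EDTA, pH 7.4, for 60 min at 37 °C. Nonspecific binding defined with 1 μM AB-MECA. Filtration then counting. Output is % inhibition at 1 μM.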

On to `CC(=O)Nc1nc(C)nc2cn(-c3ccccc3)nc12`, for which the inhibition in assay [1] turned out to be 5%; in assay [2], 4%; in assay [3], 25%. Moreover, the affinity in assay [4] corresponds to a Ki of 300 nM.

With `COc1ccc(-n2cc3nc(C)nc(NC(=O)c4ccccc4)c3n2)cc1`, the inhibition in assay [1] was 1%; in assay [2], 7%; in assay [3], 1%. Moreover, in assay [5], the IC50 turned out to be 128 nM. This compound also came in with a Ki in assay [4] of 35 nM.

Regarding `Cc1nc(NC(=O)c2ccncc2)c2nn(-c3ccccc3)cc2n1`, the inhibition in assay [2] came out at 1%; in assay [3], 12%. For the same compound, affinity in assay [4] was put at a Ki of 5.2 nM.

For the compound `Cc1nc(NC(=O)c2cccnc2)c2nn(-c3ccccc3)cc2n1`, the inhibition in assay [1] was 1%; in assay [2] it was 1%; in assay [3], 12%. This compound also gave a Ki in assay [4] of 5.3 nM.

For `O=C(Nc1nc(-c2ccccc2)nc2cn(-c3ccccc3)nc12)c1ccncc1`, the inhibition in assay [1], in assay [2] and in assay [3] was 1% throughout. This compound displayed a Ki in assay [4] of 25 nM.

In the case of `COc1ccc(-n2cc3nc(-c4ccccc4)nc(NC(C)=O)c3n2)cc1`, the inhibition in assay [1] was 1%; in assay [2], 11%; in assay [3], 1%. In assay [4], this compound had a Ki of 98 nM.

For the compound `COc1ccc(-n2cc3nc(C)nc(NC(=O)Nc4ccccc4)c3n2)cc1`, the inhibition amounted to 13% in assay [1], 1% in assay [6], 13% in assay [2] and 5% in assay [3].

Take `Cc1nc(NC(=O)c2ccco2)c2nn(-c3ccccc3)cc2n1`: the inhibition was 1% in assay [1], 1% in assay [2] and 20% in assay [3]. The compound further gave a Ki in assay [4] of 20 nM.

Regarding `Cc1nc2cn(-c3ccccc3)nc2c(=O)[nH]1`, the inhibition in assay [3] stood at 1%.

For the compound `O=C(Nc1nc(-c2ccccc2)nc2cn(-c3ccccc3)nc12)c1ccco1`, the values for the inhibition in assay [1], in assay [2] and in assay [3] were 1%, 1% and 11%, respectively. In assay [4], this compound showed a Ki of 24 nM.

Turning to `COc1ccc(-n2cc3nc(C)nc(NC(C)=O)c3n2)cc1`, the inhibition in assay [1], in assay [2] and in assay [3] was 30% in each case. This compound displayed a Ki in assay [4] of 100 nM.

As for `Cc1nc(NC(=O)NCc2ccccc2)c2nn(-c3ccccc3)cc2n1`, the inhibition in assay [1] worked out at 10%; in assay [6], 1%; in assay [2], 7%; in assay [3] it was 26%.

For the compound `O=C(Nc1nc(-c2ccccc2)nc2cn(-c3ccccc3)nc12)c1ccccc1`, the figures for the inhibition in assay [1], in assay [2] and in assay [3] were 2%, 5% and 5%, respectively. Also, the half-maximal inhibitory concentration (IC50) in assay [5] came to 65 nM. Besides, the Ki in assay [4] came out at 20 nM.

Regarding `O=C(c1ccco1)N(C(=O)c1ccco1)c1nc(-c2ccccc2)nc2cn(-c3ccccc3)nc12`, the inhibition in assay [1] came to 1%; in assay [2] it was 1%; in assay [3], 3%. This compound displayed an inhibition constant Ki in assay [4] of 75 nM.

Take `COc1ccc(-n2cc3nc(C)nc(NC(=O)c4ccco4)c3n2)cc1`: the inhibition in assay [1] was 1%; in assay [2], 6%; in assay [3] it was 6%. Besides, the affinity in assay [4] corresponds to a Ki of 45 nM.

With `Cc1nc(N(C(=O)c2ccco2)C(=O)c2ccco2)c2nn(-c3ccccc3)cc2n1`, the inhibition in assay [1] was determined as 1%; in assay [2], 1%; in assay [3], 4%. This compound also registered a Ki in assay [4] of 33 nM.

In the case of `COc1ccc(-n2cc3nc(C)nc(N)c3n2)cc1`, the inhibition in assay [1] was found to be 2%; in assay [6], 38%; in assay [2] it was 1%; in assay [3] it was 30%.

Turning to `COc1ccc(-n2cc3nc(Cc4ccccc4)nc(N)c3n2)cc1`, the inhibition in assay [1] amounted to 33%; in assay [6], 45%; in assay [2] it was 37%; in assay [3], 40%.

With `COc1ccc(-n2cc3nc(C)nc(NC(=O)NCc4ccccc4)c3n2)cc1`, the inhibition in assay [1] was found to be 1%; in assay [6] it was 6%; in assay [2] it was 7%; in assay [3], 8%.

In the case of `Cc1nc(N(C(=O)c2ccccc2)C(=O)c2ccccc2)c2nn(-c3ccccc3)cc2n1`, the inhibition in assay [1] came out at 5%; in assay [2], 1%; in assay [3], 6%. Further, in assay [5], the IC50 came out at 115 nM. Also, affinity in assay [4] was put at a Ki of 33 nM.

Consider `COc1ccc(C(=O)Nc2nc(-c3ccccc3)nc3cn(-c4ccccc4)nc23)cc1`, for which the values for the inhibition in assay [1], in assay [2] and in assay [3] were 1%, 1% and 3%, respectively. The compound also returned a Ki in assay [4] of 7.3 nM.

Consider `COc1ccc(C(=O)Nc2nc(C)nc3cn(-c4ccccc4)nc23)cc1`, for which the inhibition in assay [1] was determined as 1%; in assay [2] it was 1%; in assay [3], 4%.

For the compound `COc1ccc(-n2cc3nc(C)nc(NC(=O)Cc4ccccc4)c3n2)cc1`, the inhibition amounted to 11% in assay [1], 11% in assay [2] and 9% in assay [3]. This compound displayed a Ki in assay [4] of 520 nM.

In the case of `COc1ccc(-n2cc3nc(-c4ccccc4)nc(N)c3n2)cc1`, the values for the inhibition in assay [1], in assay [2] and in assay [3] were 3%, 35% and 12%, respectively. In addition, the affinity in assay [4], expressed as Ki, was 75 nM.

Take `Cc1nc(NC(=O)Nc2ccccc2)c2nn(-c3ccccc3)cc2n1`: the inhibition amounted to 1% in assay [1], 30% in assay [6], 1% in assay [2] and 1% in assay [3].

As for `CC(=O)Nc1nc(-c2ccccc2)nc2cn(-c3ccccc3)nc12`, the inhibition was found to be 2% in assay [1], 5% in assay [2] and 5% in assay [3]. Also, the IC50 in assay [5] was 103 nM. The Ki in assay [4] was 32 nM.

Regarding `O=C(Nc1nc(-c2ccccc2)nc2cn(-c3ccccc3)nc12)c1cccnc1`, the inhibition in assay [1], in assay [2] and in assay [3] was 1% each time. This compound also showed a Ki in assay [4] of 3.2 nM.
